Columns and labels:
[1] = target: T1, 5-hydroxytryptamine receptor 6 (Homo sapiens, UniProt P50406); assay: Agonist activity at human 5-HT6 serotonin receptor expressed in CHO-1 cells assessed as cAMP production relative to 5-hydroxytryptamine; assay type: functional, cell-based; parameters: concentration or dose not given beside the values
[2] = target: T1, 5-hydroxytryptamine receptor 6; assay: Antagonist activity at human 5-HT6 serotonin receptor expressed in CHO-1 cells assessed as inhibition of 5-hydroxytryptamine-induced cAMP production; assay type: functional, cell-based
[3] = (§1) Stability in human liver microsomes assessed as compound remaining after 1 hr; assay type: ADME, Microsome; conditions: liver microsomes, read-out: Stability
Procedure, shortened: (§2)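 Human liver microsomes; percent parent compound remaining after 1 h incubation.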

[4] = (§3) Stability in rat liver microsomes assessed as compound remaining after 1 hr; assay type: ADME, Microsome; conditions: liver microsomes, read-out: Stability
Procedure, shortened: (§4)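 Rat liver microsomes; percent parent compound remaining after 1 h incubation.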

[5] = (§5) Efflux ratio of permeability from basolateral to apical side over apical to basolateral side in human Caco2 cells; assay type: ADME, cell-based; conditions: caco-2
[6] = (§6) Permeability from apical to basolateral side of human Caco2 cells; assay type: ADME, cell-based; conditions: caco-2, read-out: permeability
Procedure, shortened: (§7)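 Caco-2 monolayers; apical-to-basolateral flux reported as ×10^-6 cm/s.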

Liver microsomes [7] = assay: as §3; assay type: ADME, Microsome; conditions: microsomes, 1 h; procedure, shortened: as §4
Caco-2 [8] = assay: as §6; assay type: ADME, cell-based; procedure, shortened: as §7
Rattus norvegicus [9] = species on record: Rattus norvegicus; assay: Ex vivo 5-HT6 serotonin receptor occupancy in Sprague-Dawley rat brain after 6 hrs using [125I][…] by autoradiography; assay type: functional, organism-based
Procedure, shortened: (§8)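 Sprague Dawley rats dosed at 10, 30 or 90 mg/kg, brains taken at 6 or 24 h. Caudate putamen sections incubated with [125I]SB258585 alone (total) or plus methiothepin (non-specific); β-imager read-out. Two determinations per animal, 5 animals per dose group; specific binding expressed relative to vehicle controls.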

[10] = target: T1, 5-hydroxytryptamine receptor 6; assay: Displacement of [3H]LSD from human 5-HT6 serotonin receptor by scintillation proximity assay
Liver microsomes [11] = assay: as §1; assay type: ADME, Microsome; conditions: microsomes, 1 h; procedure, shortened: as §2
Caco-2 [12] = assay: as §5; assay type: ADME, cell-based
[13] = Half life in Sprague-Dawley rat at 10 mg/kg, po; assay type: ADME, organism-based; parameters: dose 10 mg/kg, route oral; conditions: in vivo
[14] = Cmax in Sprague-Dawley rat at 10 mg/kg, po; assay type: ADME, organism-based; parameters: dose 10 mg/kg, route oral; conditions: in vivo
[15] = Ratio of drug level in brain to plasma in Sprague-Dawley rat at 10 mg/kg, po after 6 hrs; assay type: ADME, organism-based; parameters: dose 10 mg/kg, route oral; conditions: read-out: BPR
Rattus norvegicus [16] = assay: Ex vivo 5-HT6 serotonin receptor occupancy in Sprague-Dawley rat brain at 90 mg/kg after 24 hrs using [125I][…] by autoradiography; assay type: functional; procedure, shortened: as §8
[17] = Tmax (0 to 6 hrs) in Sprague-Dawley rat at 30 mg/kg, po; assay type: ADME, organism-based; parameters: dose 30 mg/kg, route oral; conditions: in vivo
Rattus norvegicus [18] = assay: Ex vivo 5-HT6 serotonin receptor occupancy in Sprague-Dawley rat brain at 30 mg/kg after 6 hrs using [125I][…] by autoradiography; assay type: functional; procedure, shortened: as §8
Rattus norvegicus [19] = assay: Ex vivo 5-HT6 serotonin receptor occupancy in Sprague-Dawley rat brain at 30 mg/kg after 24 hrs using [125I][…] by autoradiography; assay type: functional; procedure, shortened: as §8
Rattus norvegicus [20] = assay: Ex vivo 5-HT6 serotonin receptor occupancy in Sprague-Dawley rat brain at 10 mg/kg after 24 hrs using [125I][…] by autoradiography; assay type: functional; procedure, shortened: as §8
Rattus norvegicus [21] = assay: Ex vivo 5-HT6 serotonin receptor occupancy in Sprague-Dawley rat brain at 10 mg/kg after 6 hrs using [125I][…] by autoradiography; assay type: functional; procedure, shortened: as §8
[22] = AUC (0 to infinity) in Sprague-Dawley rat at 10 mg/kg, po; assay type: ADME, organism-based; parameters: time infinity, dose 10 mg/kg, route oral; conditions: plasma
[23] = Cmax (0 to 6 hrs) in Sprague-Dawley rat at 30 mg/kg, po; assay type: ADME, organism-based; parameters: dose 30 mg/kg, route oral; conditions: in vivo
[24] = Clearance in Sprague-Dawley rat at 2 mg/kg, iv; assay type: ADME, organism-based; parameters: dose 2 mg/kg, route intravenous; conditions: in vivo
[25] = Oral bioavailability in Sprague-Dawley rat at 2 mg/kg; assay type: ADME, organism-based; conditions: in vivo
[26] = Volume of distribution at steady state in Sprague-Dawley rat at 2 mg/kg, iv; assay type: ADME, organism-based; parameters: dose 2 mg/kg, route intravenous; conditions: in vivo, read-out: Vdss
[27] = Tmax in Sprague-Dawley rat at 10 mg/kg, po; assay type: ADME, organism-based; parameters: dose 10 mg/kg, route oral; conditions: in vivo
Rattus norvegicus [28] = assay: Ex vivo 5-HT6 serotonin receptor occupancy in Sprague-Dawley rat brain at 90 mg/kg after 6 hrs using [125I][…] by autoradiography; assay type: functional; procedure, shortened: as §8
[29] = Oral bioavailability in Sprague-Dawley rat at 10 mg/kg; assay type: ADME, organism-based; conditions: in vivo

T1 sequence (P50406 whole entry): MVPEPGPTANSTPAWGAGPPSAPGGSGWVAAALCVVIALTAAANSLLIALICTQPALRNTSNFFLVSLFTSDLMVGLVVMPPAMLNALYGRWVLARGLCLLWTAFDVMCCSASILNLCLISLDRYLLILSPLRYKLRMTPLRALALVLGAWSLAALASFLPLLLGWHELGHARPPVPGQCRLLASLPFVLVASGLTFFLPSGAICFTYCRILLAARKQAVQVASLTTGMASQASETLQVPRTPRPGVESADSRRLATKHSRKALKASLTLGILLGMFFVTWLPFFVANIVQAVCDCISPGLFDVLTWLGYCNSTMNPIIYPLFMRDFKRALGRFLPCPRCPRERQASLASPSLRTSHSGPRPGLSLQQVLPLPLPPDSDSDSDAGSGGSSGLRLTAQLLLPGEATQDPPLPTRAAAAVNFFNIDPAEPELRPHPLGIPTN

For Cn1c2c(c3cc(S(=O)(=O)c4cccc(Cl)c4)ccc31)C1CCC(C2)N1 (single isomer, unassigned; (+)) [listing 1 of 2 here], the Activity [1] was less than 15% and the Kb [2] was 4 nM.
For Cn1c2c(c3cc(S(=O)(=O)c4cccc(Cl)c4)ccc31)C1CCC(C2)N1 (single isomer, unassigned; (-)) [listing 1 of 2 here], the remaining at 1 h [3] was 76%, the remaining at 1 h [4] was 63% and the efflux ratio [5] was 6. The Papp A→B [6] was 7.49 ×10⁻⁶ cm/s.
In the case of Cn1c2c(c3cc(S(=O)(=O)c4csc5ccccc45)ccc31)C1CCC(C2)N1 (single isomer, unassigned; (-)) [listing 1 of 2 here], the Activity [1] is reported as less than 15%.
Cn1c2c(c3cc(S(=O)(=O)c4c[nH]c5ccccc45)ccc31)C1CCC(C2)N1 (single isomer, unassigned; (-)) [listing 1 of 2 here] showed a remaining at 1 h [3] of 72%, a Stability (Liver microsomes [7]) of 34% and a permeability (Caco-2 [8]) of 0.41 ×10⁻⁶ cm/s.
Compound Cn1c2c(c3cc(S(=O)(=O)c4ccccc4)ccc31)C1CCC(C2)N1 (single isomer, unassigned; (+)) has an Activity [1] of less than 15%.
With Cn1c2c(c3cc(S(=O)(=O)c4cccc(C(F)(F)F)c4)ccc31)C1CCC(C2)N1 (single isomer, unassigned; (+)) [listing 1 of 2 here] the Activity [1] was less than 15% and the Activity (Rattus norvegicus [9]) was “Dose-dependent effect”.
For Cn1c2c(c3cc(S(=O)(=O)c4cccc(Cl)c4)ccc31)C1CCC(C2)N1 (single isomer, unassigned; (-)) [listing 2 of 2 here], the Activity [1] was less than 15% and the Kb [2] was 3.5 nM.
In the case of O=S(=O)(c1ccccc1)c1ccc2[nH]c3c(c2c1)C1CCC(C3)N1 (racemic), the Ki [10] is reported as 54 nM.
Compound Cn1c2c(c3cc(S(=O)(=O)n4cccc4)ccc31)C1CCC(C2)N1 (racemic) has a Ki [10] of 32 nM.
For Cn1c2c(c3cc(S(=O)(=O)c4cccc(C(F)(F)F)c4)ccc31)C1CCC(C2)N1 (single isomer, unassigned; (-)) [listing 1 of 2 here], the Stability (Liver microsomes [11]) was 78%, the remaining at 1 h [4] was 65% and the Papp A→B [6] was 16.5 ×10⁻⁶ cm/s.
For Cn1c2c(c3cc(S(=O)(=O)c4c[nH]c5ccccc45)ccc31)C1CCC(C2)N1 (single isomer, unassigned; (-)) [listing 2 of 2 here], the Activity [1] was less than 15%.
Compound Cn1c2c(c3cc(S(=O)(=O)c4c[nH]c5ccccc45)ccc31)C1CCC(C2)N1 (single isomer, unassigned; (+)) [listing 1 of 2 here] has a Stability (Liver microsomes [11]) of 86%, a Stability (Liver microsomes [7]) of 57% and a permeability (Caco-2 [8]) of 1.05 ×10⁻⁶ cm/s.
With Cn1c2c(c3cc(S(=O)(=O)n4ccc5ccccc54)ccc31)C1CCC(C2)N1 (single isomer, unassigned; (-)) [listing 1 of 2 here] the Activity [1] was less than 15%.
For Cn1c2c(c3cccc(S(=O)(=O)c4ccccc4)c31)C1CCC(C2)N1 (racemic), the Ki [10] was 814 nM.
Cn1c2c(c3cc(S(=O)(=O)c4ccncc4)ccc31)C1CCC(C2)N1 (racemic) showed a Ki [10] greater than 10000 nM.
In the case of Cn1c2c(c3cc(S(=O)(=O)c4cccc(C(F)(F)F)c4)ccc31)C1CCC(C2)N1 (single isomer, unassigned; (-)) [listing 2 of 2 here], the Activity [1] is reported as less than 15%.
Cn1c2c(c3cc(S(=O)(=O)n4ccc5ccccc54)ccc31)C1CCC(C2)N1 (single isomer, unassigned; (-)) [listing 2 of 2 here] showed a remaining at 1 h [3] of 82%, a remaining at 1 h [4] of 88% and a Papp A→B [6] of 15 ×10⁻⁶ cm/s.
Compound Cn1c2c(c3cc(S(=O)(=O)c4cccc(F)c4)ccc31)C1CCC(C2)N1 (racemic) has a Ki [10] of 4.1 nM.
Compound Cn1c2c(c3cc(S(=O)(=O)c4c[nH]c5ccccc45)ccc31)C1CCC(C2)N1 (single isomer, unassigned; (+)) [listing 2 of 2 here] has an Activity [1] of less than 15%.
Work on Cn1c2c(c3cc(S(=O)(=O)c4cccc(Cl)c4)ccc31)C1CCC(C2)N1 (single isomer, unassigned; (+)) [listing 2 of 2 here] yielded a Stability (Liver microsomes [11]) of 93%, a Stability (Liver microsomes [7]) of 72% and a Ratio (Caco-2 [12]) of 4.4. For the same compound, the permeability (Caco-2 [8]) was 8.55 ×10⁻⁶ cm/s.
Cn1c2c(c3cc(S(=O)(=O)c4cccc(C(F)(F)F)c4)ccc31)C1CCC(C2)N1 (single isomer, unassigned; (+)) [listing 2 of 2 here] gave a half-life [13] of 10 h, a Cmax [14] of 916 ng/mL and a Kp at 6 h [15] of 1.3. The Stability (Liver microsomes [11]) was 100%, the Stability (Liver microsomes [7]) was 79% and the Activity (Rattus norvegicus [16]) was 84%. The Tmax [17] was 6 h, the Activity (Rattus norvegicus [18]) was 76% and the Activity (Rattus norvegicus [19]) was 74%. It also gave an Activity (Rattus norvegicus [20]) of 48%, an Activity (Rattus norvegicus [21]) of 60% and an AUC(0-inf) [22] of 26700 ng·h/mL. It also gave a Cmax [23] of 732 ng/mL, a clearance [24] of 5.7 mL/min/kg and a bioavailability [25] of 91%. It also gave a Vd [26] of 4.7 L/kg, a Tmax [27] of 4 h and an Activity (Rattus norvegicus [28]) of 78%. The bioavailability [29] was 91% and the permeability (Caco-2 [8]) was 24.8 ×10⁻⁶ cm/s.
For Cn1c2c(c3cc(S(=O)(=O)c4csc5ccccc45)ccc31)C1CCC(C2)N1 (single isomer, unassigned; (-)) [listing 2 of 2 here], the Stability (Liver microsomes [11]) was 52%, the remaining at 1 h [4] was 67% and the permeability (Caco-2 [8]) was 0.24 ×10⁻⁶ cm/s.
Cn1c2c(c3cc(S(=O)(=O)n4ccc5ccccc54)ccc31)C1CCC(C2)N1 (single isomer, unassigned; (+)) [listing 1 of 2 here] gave an Activity [1] of less than 15%.
For Cn1c2c(c3cc(S(=O)(=O)n4ccc5ccccc54)ccc31)C1CCC(C2)N1 (single isomer, unassigned; (+)) [listing 2 of 2 here], the Stability (Liver microsomes [11]) was 96%, the Stability (Liver microsomes [7]) was 86% and the Tmax [17] was 6 h. It also gave a Cmax [23] of 41 ng/mL and a permeability (Caco-2 [8]) of 12 ×10⁻⁶ cm/s.
Cn1c2c(c3cc(S(=O)(=O)c4csc5ccccc45)ccc31)C1CCC(C2)N1 (single isomer, unassigned) [listing 1 of 2 here] gave an Activity [1] of less than 15%.
Compound Cn1c2c(c3ccc(S(=O)(=O)c4ccccc4)cc31)C1CCC(C2)N1 (racemic) has a Ki [10] of 131 nM.
With Cn1ccc(S(=O)(=O)c2ccc3c(c2)c2c(n3C)CC3CCC2N3)n1 (stereo unspecified) the Ki [10] was 1010 nM.
Compound Cn1c2c(c3cc(S(=O)(=O)c4csc5ccccc45)ccc31)C1CCC(C2)N1 (single isomer, unassigned) [listing 2 of 2 here] has a Stability (Liver microsomes [11]) of 78%, a Stability (Liver microsomes [7]) of 80% and a permeability (Caco-2 [8]) of 15.7 ×10⁻⁶ cm/s.
In the case of Cn1c2c(c3cc(S(=O)(=O)c4ccccc4)ccc31)C1CCC(C2)N1 (single isomer, unassigned; (-)), the Activity [1] is reported as less than 15%.
With Cn1c2c(c3cc(S(=O)(=O)c4ccc5[nH]ccc5c4)ccc31)C1CCC(C2)N1 (single isomer, unassigned; (+)) [listing 1 of 2 here] the Stability (Liver microsomes [11]) was 99% and the Stability (Liver microsomes [7]) was 91%.
CCN1C2CCC1c1c(n(C)c3ccc(S(=O)(=O)c4ccccc4)cc13)C2 (racemic) gave a Ki [10] of 91 nM.
With Cn1c2c(c3cc(S(=O)(=O)c4ccc5[nH]ccc5c4)ccc31)C1CCC(C2)N1 (single isomer, unassigned; (+)) [listing 2 of 2 here] the Activity [1] was less than 15%.
Cn1c2c(c3cc(S(=O)(=O)c4ccc5[nH]ccc5c4)ccc31)C1CCC(C2)N1 (single isomer, unassigned; (-)) [listing 1 of 2 here] showed an Activity [1] of less than 15%.
With Cn1c2c(c3cc(S(=O)(=O)c4ccc5[nH]ccc5c4)ccc31)C1CCC(C2)N1 (single isomer, unassigned; (-)) [listing 2 of 2 here] the remaining at 1 h [3] was 89%, the remaining at 1 h [4] was 77% and the Papp A→B [6] was 0.55 ×10⁻⁶ cm/s.

Reference: ChEMBL document CHEMBL1949664, “Epiminocyclohepta[b]indole analogs as 5-HT6 antagonists” (Bioorg Med Chem Lett, 2012)
